Results: article PMC4330091 (Bioorganic & medicinal chemistry, 2014)
Where two headings read alike, the source gives them in different places. Marks after values point to notes of the source that are not given here. One block for each compound: values may come before it.

Tests used:
[1] = tested on: HT-29 colon cancer cell line; assay: MTT anti-proliferative assay on HT-29; format: cell-based, human; details: read-out: IC50, HT-29
[2] = tested on: MCF-7 breast cancer cell line; assay: MTT anti-proliferative assay on MCF-7; format: cell-based, human; details: read-out: IC50, MCF-7
[3] = tested on: MCF-10A non-tumorigenic human breast epithelial cell line; assay: MTT anti-proliferative assay on MCF-10A; format: cell-based; details: read-out: IC50, MCF-10A
MCF-7 cells [4] = tested on: MCF-7 cells
MCF-7 cells [5] = assay: Cytokinesis-block micronucleus assay; details: for % Binucleated cells (Mitotic rate) / Micronucleus (MNi) (mean ± SD): 72 h treatment; for % Binucleated cells (Mitotic rate): MCF-7, mean (SD); for increase in micronucleus forming activity compared to control (untreated cells): MCF-7; for Micronucleus (MNi) (mean ± SD): micronucleated cells in 500 binucleated MCF-7 cells
[6] = Cyclic voltammetry in CH3CN; format: physicochemical; details: 0.1 M [NBu4n]PF6, 100 mV/s, vs Ag/AgCl
Summary of the method: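 Test compound dissolved at 2 × 10⁻³ M in deoxygenated CH3CN with 0.1 M [NBuⁿ₄]PF₆ as supporting electrolyte; cyclic voltammograms recorded on these solutions.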

MCF-7 = assay: ROS production; format: cell-based, human; details: MCF-7, 72 h
[7] = CH3CN, vs Ag/AgCl, cited from earlier work
[8] = tested on: MCF-10A non-tumorigenic human breast epithelial cell line; details: cited from earlier work
[9] = tested on: HT-29 colon cancer cell line; details: read-out: IC50, HT-29; MTT assay, 72 h drug exposure; cited from earlier work
[10] = tested on: MCF-7 breast cancer cell line; details: cited from earlier work; for IC50: read-out: IC50, MCF-7, MTT assay, 72 h drug exposure
MCF-7 cells [11] = details: ref 35 (Yared et al.); cited from earlier work
[12] = MTT assay, 72 h drug exposure, SD in parenthesis
[13] = ref 14. J. Organometal. Chem 749 (2014) 204–214
[14] = ref 13. Dalton Trans. 40 (2011) 9557–9565

Structure (SMILES): O=C(O)[c-]1cccc1.O=C(O)[c-]1cccc1.[Fe+2] [1-1′ferrocenedicarboxilic acid]
- IC50 [1, 12]: 410 µM

- IC50 ([2]; Homo sapiens, MCF7, 72 h): 249 µM
- IC50 ([1]; Homo sapiens, HT-29, 72 h): 211 µM
Structure (SMILES): Oc1ccc(-n2cccc2)cc1 [4-(1H-pyrrol-1yl)phenol]
- IC50 ([3]; Homo sapiens, MCF-10A, 72 h): 553 µM

- IC50 [2, 12]: 45.5 µM
- E1/2 [6]: 910 mV
- Epa [6]: 958 mV
- Epc [6]: 862 mV
- ΔE [6]: 96 mV
- IC50 [1, 12]: 189 µM
Structure (SMILES): O=C(Oc1ccc(-n2cccc2)cc1)[c-]1cccc1.O=C(Oc1ccc(-n2cccc2)cc1)[c-]1cccc1.[Fe+2] [Fc-(CO2-Ph-4-Py)2, 1,1′-4-(1H-pyrrol-1-yl)phenyl ferrocenedicarboxylate]
- Micronucleus (MNi) (mean ± SD) (MCF-7 cells [4]): 15 (1) ^**
- increase in micronucleus forming activity compared to control (untreated cells) (MCF-7 cells [4]): up to 5 fold
- increase in micronucleus-forming activity (MCF-7 cells [4]): up to 5 fold
- % Binucleated cells (Mitotic rate) (MCF-7 cells [5]; 0.1 μM): 18 (7) ^* %
- % Binucleated cells (Mitotic rate) (MCF-7 cells [5]; 1 μM): 33 (13) ^* %
- % Binucleated cells (Mitotic rate) (MCF-7 cells [5]; 10 μM): 25 (6) ^* %
- IC50 [3, 12]: 298 µM
- ROS production (in words) (MCF-7): significant increase

Structure (SMILES): O=C(Oc1ccc(Br)cc1)[c-]1cccc1.[Fe+2].c1cc[cH-]c1 [Fc-CO2-Ph-4-Br, 4-bromophenyl ferrocenecarboxylate]
- E1/2 [7, 13]: 532 mV
- Epa [7, 13]: 580 mV
- Epc [7, 13]: 484 mV
- ΔE [7, 13]: 96 mV
- IC50 ([8]; read-out: IC50, MCF-10A, MTT assay, 72 h drug exposure): 353 µM
- IC50 [9]: 24 µM
- IC50 [10]: 9.2 µM

Structure (SMILES): O=C(Oc1ccc(-n2cccc2)cc1)[c-]1cccc1.[Fe+2].c1cc[cH-]c1 [Fc-CO2-Ph-4-Py, 4-(1H-pyrrol-1-yl)phenyl ferrocenecarboxylate]
- anti-proliferative activity (in words) ([8]; non-tumorigenic human breast epithelial cell line MCF-10A): high anti-proliferative activity
- anti-proliferative activity (in words) ([10]; hormone-dependent breast cancer cell line MCF-7): high anti-proliferative activity

Structure (SMILES): C[C@]12CC[C@@H]3c4ccc(OC(=O)[c-]5cccc5)cc4CC[C@H]3[C@@H]1CC[C@@H]2O.[Fe+2].c1cc[cH-]c1 [Fc-CO2-estradiol, ferrocenoyl 17β-hydroxy-estra-1,3,5(10)-trien-3-olate]
- % Binucleated cells (Mitotic rate) (MCF-7 cells [5]; 0.01 μM): 33 (2) ^* %
- increase in micronucleus forming activity compared to control (untreated cells) (MCF-7 cells [5]; 0.01 μM): 3 fold
- % Binucleated cells (Mitotic rate) (MCF-7 cells [5]; 0.1 μM): 39 (9) ^* %
- Micronucleus (MNi) (mean ± SD) (MCF-7 cells [5]; 0.1 μM): 25
- increase in micronucleus forming activity compared to control (untreated cells) (MCF-7 cells [5]; 0.1 μM): 4 fold
- % Binucleated cells (Mitotic rate) (MCF-7 cells [5]; 1 μM): 34 (9) ^* %
- Micronucleus (MNi) (mean ± SD) (MCF-7 cells [5]; 1 μM): 29
- increase in micronucleus forming activity compared to control (untreated cells) (MCF-7 cells [5]; 1 μM): 4 fold
- increase in micronucleus-forming activity (MCF-7 cells [5]; concentration near IC50, MCF-7): up to 4 fold
- E1/2 [7, 14]: 756 mV
- Epa [7, 14]: 801 mV
- Epc [7, 14]: 711 mV
- ΔE [7, 14]: 90 mV
- IC50 [3, 12]: 119 µM
- IC50 [9]: 24.4 µM
- ROS production (in words) (MCF-7): significant increase
- IC50 [10]: 9 µM

- E1/2 [6]: 454 mV
- Epa [6]: 494 mV
- Epc [6]: 414 mV
- ΔE [6]: 80 mV
Structure (SMILES): [Fe+2].c1cc[cH-]c1.c1cc[cH-]c1 [Fc/Fc^+, ferrocene]

Structure (SMILES): F[B-](F)(F)F.[Fe+3].c1cc[cH-]c1.c1cc[cH-]c1 [Ferricenium tetrafluoroborate]
- IC50 [9]: 180 µM
- IC50 [10]: 150 µM

- IC50 [2, 12]: 590 µM
- IC50 [1, 12]: 253 µM
Structure (SMILES): O=C(O)Cc1ccc[cH-]1.[Fe+2].c1cc[cH-]c1 [Ferroceneacetic acid]
- IC50 [3, 12]: 86 µM

Structure (SMILES): COS(C)(=O)=O [MMS, methyl methane sulphonate]
- % Binucleated cells (Mitotic rate) (MCF-7 cells [5]; 94.4 μM): 28 (3) ^* %
- Micronucleus (MNi) (mean ± SD) (MCF-7 cells [5]; 94.4 μM): 62 (6) ^***

Structure (SMILES): C[C@]12CC[C@@H]3c4ccc(O)cc4CC[C@H]3[C@@H]1CC[C@@H]2O [β-estradiol]
- increase in the micronucleus-forming activity (MCF-7 cells [11]): 3 fold
